Test results taken from ChEMBL document CHEMBL4616631, “Design, synthesis and evaluation of phthalide alkyl tertiary amine derivatives as promising acetylcholinesterase inhibitors with high potency and selectivity against Alzheimer's disease” (Bioorg Med Chem, 2020).
Active and inactive are the calls of the source. The calls are words filed in the database; no cut-off is given here.

Tests used:
[1] = Antioxidant activity assessed as trolox equivalent of AAPH-induced radical scavenging activity at 5 uM preincubated for 15 mins followed by AAPH addition measured every min for 90 mins by ORAC-FL assay; assay type: functional
Summary of the method: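 ORAC-FL in 75 mM phosphate buffer, pH 7.4. Sample at 5 µM was preincubated with fluorescein (150 nM final) for 15 min at 37 °C, then AAPH was added (12 mM final). Fluorescence (ex 485/em 535 nm) was read every minute for 90 min. […] Triplicate, at least three independent assays.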

[2] = target: Butyrylcholinesterase (BuChE) (Rattus norvegicus, UniProt Q9JKC1); test: Inhibition of BuChE in rat serum at 50 uM using S-butylthiocholine iodide as substrate by Ellman's method relative to control; assay type: cell-free; details: probe S-butylthiocholine iodide
Summary of the method: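 Rat serum (25%) as BuChE source, S-butylthiocholine iodide 1 mM, DTNB 0.2%, in 0.1 mM phosphate buffer pH 7.4, 37 °C 15 min (modified Ellman); absorbance change at 405 nm. Three independent experiments, each in triplicate.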

[3] = target: Acetylcholinesterase (Electrophorus electricus) (UniProt O42275); test: Inhibition of Electrophorus electricus AChE at 50 uM using […] as substrate incubated for 15 mins by Ellman's method relative to control
Summary of the method: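 Eel AChE (0.05 U/mL final) with acetylthiocholine iodide 1 mM and DTNB 0.2% in […] pH 8.0, 37 °C 15 min (modified Ellman); absorbance at 412 nm. Three independent experiments, each in triplicate.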

[4] = target: Amyloid-beta precursor protein (Homo sapiens) (UniProt P05067); test: Inhibition of HFIP-pretreated self-induced amyloid beta (1 to 42) (unknown origin) aggregation at 25 uM measured after 24 hrs by ThT fluorescence assay relative to control
Summary of the method: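 Aβ1-42 was pretreated in HFIP for 24 h at room temperature, dried, and dissolved in DMSO to a 200 µM stock. Aβ (25 µM) was incubated with compound (25 µM) at 37 °C for 24 h. ThT was added at 5 µM in glycine-NaOH, pH 8.5. Fluorescence ex 446/em 490 nm, background-subtracted; inhibition = (1−IFi/IFc)×100. Triplicate.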

Mus musculus [5] = test: (§1) Antialzheimer activity in scopolamine-induced Kunming mouse model of memory impairment assessed as decrease in number of electric shock at 5 mg/kg/day, ig for 7 days followed by training trial at 1 hr post dose on day 6 and subsequent scopolamine challenge at 30 mins post training trial and measured post last dose by step-down passive avoidance test; assay type: functional, organism-based
Summary of the method: (§2)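 Kunming mice, 18-22 g, male and female in half, 8 per group. Dosed i.g. once daily for 7 days, vehicle 0.5% CMC-Na. Day-6 training came 1 h after dosing: a 50 V, 5 s foot shock on stepping down from the platform, in a 5 min trial. Scopolamine 2.0 mg/kg i.p. followed 30 min later; control mice got none. Step-down latency and number of shocks were counted over 5 min in the test trial 24 h after training. Mean ± SEM.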

Mus musculus [6] = test: as §1, with “increase” for “decrease”, “latency time” for “number of electric shock”; assay type: functional, organism-based; summary of the method: as §2

Sequence of Butyrylcholinesterase (BuChE) (Q9JKC1 whole entry): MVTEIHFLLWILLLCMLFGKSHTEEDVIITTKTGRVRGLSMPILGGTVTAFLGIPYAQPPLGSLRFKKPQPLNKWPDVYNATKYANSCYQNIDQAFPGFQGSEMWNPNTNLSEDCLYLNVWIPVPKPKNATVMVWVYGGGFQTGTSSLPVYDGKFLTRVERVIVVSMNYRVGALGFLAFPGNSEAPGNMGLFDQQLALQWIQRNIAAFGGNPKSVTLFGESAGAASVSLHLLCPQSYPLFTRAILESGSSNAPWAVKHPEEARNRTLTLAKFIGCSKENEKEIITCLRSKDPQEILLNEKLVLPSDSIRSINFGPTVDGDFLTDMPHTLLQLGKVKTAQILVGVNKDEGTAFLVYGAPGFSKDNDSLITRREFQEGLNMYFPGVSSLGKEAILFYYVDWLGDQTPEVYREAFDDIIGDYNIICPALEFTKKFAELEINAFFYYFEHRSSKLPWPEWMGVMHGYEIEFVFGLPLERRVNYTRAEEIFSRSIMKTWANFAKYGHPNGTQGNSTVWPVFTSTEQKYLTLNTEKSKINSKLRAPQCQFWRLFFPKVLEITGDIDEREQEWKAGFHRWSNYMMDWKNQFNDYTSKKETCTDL
Sequence of Amyloid-beta precursor protein (Homo sapiens) (P05067 whole entry): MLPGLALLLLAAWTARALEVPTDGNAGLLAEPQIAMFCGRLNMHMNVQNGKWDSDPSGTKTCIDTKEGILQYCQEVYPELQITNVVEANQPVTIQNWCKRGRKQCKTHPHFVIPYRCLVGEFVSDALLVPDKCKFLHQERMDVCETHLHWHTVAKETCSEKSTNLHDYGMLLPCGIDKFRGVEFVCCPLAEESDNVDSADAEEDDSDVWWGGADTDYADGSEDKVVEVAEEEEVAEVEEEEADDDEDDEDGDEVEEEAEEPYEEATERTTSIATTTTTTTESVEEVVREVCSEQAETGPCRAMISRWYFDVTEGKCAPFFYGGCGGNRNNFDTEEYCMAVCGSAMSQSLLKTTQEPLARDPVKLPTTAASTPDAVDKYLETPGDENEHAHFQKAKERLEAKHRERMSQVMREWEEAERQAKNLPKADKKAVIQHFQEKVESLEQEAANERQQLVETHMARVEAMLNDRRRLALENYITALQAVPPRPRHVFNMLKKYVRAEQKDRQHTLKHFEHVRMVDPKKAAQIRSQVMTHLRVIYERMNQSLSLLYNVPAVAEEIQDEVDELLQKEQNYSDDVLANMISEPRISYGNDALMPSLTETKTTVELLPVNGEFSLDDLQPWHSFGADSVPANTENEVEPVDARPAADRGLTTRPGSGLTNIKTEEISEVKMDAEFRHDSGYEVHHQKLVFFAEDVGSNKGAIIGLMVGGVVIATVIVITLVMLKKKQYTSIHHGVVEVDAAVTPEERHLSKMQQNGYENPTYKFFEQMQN
Sequence of Acetylcholinesterase (Electrophorus electricus) (O42275 24-633 limits assumed): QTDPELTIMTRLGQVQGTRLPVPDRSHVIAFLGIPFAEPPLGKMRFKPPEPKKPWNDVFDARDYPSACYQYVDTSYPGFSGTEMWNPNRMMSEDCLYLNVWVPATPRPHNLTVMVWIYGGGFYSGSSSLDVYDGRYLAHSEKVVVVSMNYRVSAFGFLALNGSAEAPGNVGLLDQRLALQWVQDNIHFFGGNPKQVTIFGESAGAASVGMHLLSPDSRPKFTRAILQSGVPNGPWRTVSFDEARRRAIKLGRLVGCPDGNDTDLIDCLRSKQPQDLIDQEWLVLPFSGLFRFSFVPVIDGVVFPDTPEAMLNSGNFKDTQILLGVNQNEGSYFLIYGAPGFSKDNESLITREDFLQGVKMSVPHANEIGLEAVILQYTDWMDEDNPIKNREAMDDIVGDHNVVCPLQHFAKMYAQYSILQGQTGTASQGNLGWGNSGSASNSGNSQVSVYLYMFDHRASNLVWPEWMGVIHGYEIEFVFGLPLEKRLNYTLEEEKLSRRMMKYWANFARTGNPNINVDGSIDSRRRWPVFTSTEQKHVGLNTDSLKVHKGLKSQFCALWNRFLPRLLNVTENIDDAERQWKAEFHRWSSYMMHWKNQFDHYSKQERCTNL

SMILES	Activity [1] [µMequiv/µM]	inhibition at 50 µM [2] [%]	inhibition [3] [%]	inhibition [4] [%]	Activity (Mus musculus [5])	Activity (Mus musculus [6])
CCCCC1OC(=O)c2ccccc21 (racemic) [RAC-3-N-BUTYLPHTHALIDE]	0.21	2.67	< 5	< 5		
COc1cc2c(cc1OC)C(=O)C(CC1CCN(Cc3ccccc3)CC1)C2 (stereo unspecified)					inactive	inactive
